Each structure is given as a SMILES string. In brackets after ≈: the same amount, converted by molar mass. Activity calls are given as the source filed them.

Usually MIC stands for the smallest concentration in the dilution series that meets the test's criterion for growth inhibition. A lower MIC goes with a more susceptible organism.

Test [1] has as its system Staphylococcus. Nature of the test: Antimicrobial activity against Staphylococcus isolates biofilms assessed as decrease in bacterial load at 500 mg/litre at ambient temperature of 45 degC after 24 hrs relative to baseline. It is filed as functional. An outline of the steps:
(§1)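 24-h static biofilms of the staphylococcal isolates were exposed to drug for 24 h at 35, 40 or 45°C. Biofilms were not fixed but scraped off and resuspended in MHB, then serially diluted and 0.1 ml plated on blood agar, read after 48 h at 35°C in ambient air. Done in duplicate as mean log10 CFU/ml; log reduction was taken versus untreated biofilm.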

Test [2] deals with Staphylococcus. Nature of the test: Antimicrobial activity against Staphylococcus isolates biofilms assessed as change in optical density ratio of biofilms at 500 mg/litre at ambient temperature of 35 degC after 24 hrs relative to baseline. It is filed as functional. An outline of the steps: (§2)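 Static microtiter biofilms of 34 clinical S. aureus and CoNS isolates from orthopedic implant infections or preoperative skin, plus reference strains. Inoculum was McFarland 0.5 diluted 1:100 in calcium-supplemented MHB, grown 24 h at 35°C in ambient air. Established biofilms were exposed to drug for 24 h at 35, 40 or 45°C, then formalin-fixed and stained with 1% crystal violet for 5 min, and OD read at 550 nm in quadruplicate.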

Test [3] relates to Staphylococcus. Nature of the test: Antimicrobial activity against Staphylococcus isolates biofilms assessed as change in optical density ratio of biofilms at 500 mg/litre at ambient temperature of 45 degC after 24 hrs relative to baseline. It is filed as functional. The gist of the method:
as §2

Test [4] has as its system Staphylococcus aureus. Nature of the test: Antimicrobial activity against Staphylococcus aureus ATCC 29213 by […]. It is filed as functional.
The test system of test [5] is Staphylococcus aureus. Nature of the test: Antimicrobial activity against Staphylococcus aureus isolated from human prosthetic joint infection site by […]. It is filed as functional.
Test [6] relates to Staphylococcus epidermidis. Kind of test: Antimicrobial activity against Staphylococcus epidermidis DSM3269 by […]. It is filed as functional. A general note: A growth-free zone around the sample is the usual read-out of agar diffusion tests.
The subject of test [7] is Staphylococcus epidermidis. Nature of the test: Antimicrobial activity against Staphylococcus epidermidis isolate OR1 treated in solution at 45 degC after 24 hrs. It is filed as functional. The following applies: isolate OR1, 24 h. The gist of the method: (§3)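 Antimicrobials, as powder or in solution as used for MIC testing, held at 45°C for 1 and 24 h in three independent experiments. MICs were then determined by the CLSI microtiter plate method in cation-adjusted Mueller-Hinton medium, with MHB containing 50 μg/ml calcium for daptomycin. Values are median (range) […] in mg/liter.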

Test [8] deals with Staphylococcus. Nature of the test: Antimicrobial activity against Staphylococcus isolates biofilms assessed as change in optical density ratio of biofilms at 50 mg/litre at ambient temperature of 35 degC after 24 hrs relative to baseline. It is filed as functional. The gist of the method:
as §2

Test [9] concerns Staphylococcus. Nature of the test: Antimicrobial activity against Staphylococcus isolates biofilms assessed as change in optical density ratio of biofilms at 50 mg/litre at ambient temperature of 40 degC after 24 hrs relative to baseline. It is filed as functional. An outline of the steps: as §2
Test [10] has as its system Staphylococcus. Kind of test: Antimicrobial activity against coagulase-negative Staphylococcus isolated from human preoperative skin by […]. It is filed as functional.
The test system of test [11] is Staphylococcus. Kind of test: Antimicrobial activity against Staphylococcus isolates biofilms assessed as change in optical density ratio of biofilms at 100 mg/litre at ambient temperature of 40 degC after 24 hrs relative to baseline. It is filed as functional. The gist of the method:
as §2

Test [12] relates to Staphylococcus aureus. Kind of test: Antimicrobial activity against Staphylococcus aureus ATCC 29213 administered as powder at 45 degC after 24 hrs. It is filed as functional. The conditions noted are these: ATCC 29213, 24 h. An outline of the steps:
as §3

In test [13] the test system is Staphylococcus aureus. Kind of test: Antimicrobial activity against Staphylococcus aureus isolated from human preoperative skin by […]. It is filed as functional.
Test [14] relates to Staphylococcus. Nature of the test: Antimicrobial activity against Staphylococcus isolates biofilms assessed as change in optical density ratio of biofilms at 100 mg/litre at ambient temperature of 35 degC after 24 hrs relative to baseline. It is filed as functional. The gist of the method: as §2
For test [15], the system named is Staphylococcus. Kind of test: Antimicrobial activity against Staphylococcus isolates biofilms assessed as change in optical density ratio of biofilms at 100 mg/litre at ambient temperature of 45 degC after 24 hrs relative to baseline. It is filed as functional. The gist of the method:
as §2

Test [16] relates to Staphylococcus. Nature of the test: Antimicrobial activity against Staphylococcus isolates biofilms assessed as change in optical density ratio of biofilms at 500 mg/litre at ambient temperature of 40 degC after 24 hrs relative to baseline. It is filed as functional. The gist of the method:
as §2

For test [17], the system named is Staphylococcus epidermidis. Nature of the test: Antimicrobial activity against Staphylococcus epidermidis isolate KO8 isolated from healthy human skin by […]. It is filed as functional.
Test [18] relates to Staphylococcus. Kind of test: Antimicrobial activity against coagulase-negative Staphylococcus isolated from human prosthetic joint infection site by […]. It is filed as functional.
Test [19] concerns Staphylococcus. Nature of the test: Antimicrobial activity against Staphylococcus isolates biofilms assessed as decrease in bacterial load at 100 mg/litre at ambient temperature of 35 degC after 24 hrs relative to baseline. It is filed as functional. An outline of the steps:
as §1

In test [20] the test system is Staphylococcus. Nature of the test: Antimicrobial activity against Staphylococcus isolates biofilms assessed as change in optical density ratio of biofilms at 50 mg/litre at ambient temperature of 45 degC after 24 hrs relative to baseline. It is filed as functional. The gist of the method:
as §2

The test system of test [21] is Staphylococcus. Nature of the test: Antimicrobial activity against Staphylococcus isolates biofilms assessed as decrease in bacterial load at 500 mg/litre at ambient temperature of 40 degC after 24 hrs relative to baseline. It is filed as functional. An outline of the steps:
as §1

The test system of test [22] is Staphylococcus. Nature of the test: Antimicrobial activity against Staphylococcus isolates biofilms assessed as decrease in bacterial load at 25 mg/litre at ambient temperature of 45 degC after 24 hrs relative to baseline. It is filed as functional. The gist of the method: as §1
Test [23] relates to Staphylococcus. Kind of test: Antimicrobial activity against Staphylococcus isolates biofilms assessed as decrease in bacterial load at 100 mg/litre at ambient temperature of 40 degC after 24 hrs relative to baseline. It is filed as functional. The gist of the method:
as §1

Test [24] has as its system Staphylococcus. Kind of test: Antimicrobial activity against Staphylococcus isolates biofilms assessed as decrease in bacterial load at 100 mg/litre at ambient temperature of 45 degC after 24 hrs relative to baseline. It is filed as functional. The gist of the method:
as §1

For test [25], the system named is Staphylococcus. Kind of test: Antimicrobial activity against Staphylococcus isolates biofilms assessed as change in optical density ratio of biofilms at 5 mg/litre at ambient temperature of 35 degC after 24 hrs relative to baseline. It is filed as functional. The gist of the method: as §2
The test system of test [26] is Staphylococcus. Nature of the test: Antimicrobial activity against Staphylococcus isolates biofilms assessed as change in optical density ratio of biofilms at 5 mg/litre at ambient temperature of 40 degC after 24 hrs relative to baseline. It is filed as functional. An outline of the steps: as §2
In test [27] the test system is Staphylococcus. Kind of test: Antimicrobial activity against Staphylococcus isolates biofilms assessed as change in optical density ratio of biofilms at 1 mg/litre at ambient temperature of 45 degC after 24 hrs relative to baseline. It is filed as functional. An outline of the steps:
as §2

Test [28] relates to Staphylococcus. Kind of test: Antimicrobial activity against Staphylococcus isolates biofilms assessed as change in optical density ratio of biofilms at 1 mg/litre at ambient temperature of 40 degC after 24 hrs relative to baseline. It is filed as functional. An outline of the steps:
as §2

The test system of test [29] is Staphylococcus. Nature of the test: Antimicrobial activity against Staphylococcus isolates biofilms assessed as change in optical density ratio of biofilms at 25 mg/litre at ambient temperature of 35 degC after 24 hrs relative to baseline. It is filed as functional. The gist of the method:
as §2

Test [30] has as its system Staphylococcus. Nature of the test: Antimicrobial activity against Staphylococcus isolates biofilms assessed as change in optical density ratio of biofilms at 1 mg/litre at ambient temperature of 35 degC after 24 hrs relative to baseline. It is filed as functional. The gist of the method: as §2
Test [31] concerns Staphylococcus. Nature of the test: Antimicrobial activity against Staphylococcus isolates biofilms assessed as change in optical density ratio of biofilms at 5 mg/litre at ambient temperature of 45 degC after 24 hrs relative to baseline. It is filed as functional. The gist of the method:
as §2

Test [32] relates to Staphylococcus. Nature of the test: Antimicrobial activity against Staphylococcus isolates biofilms assessed as change in optical density ratio of biofilms at 25 mg/litre at ambient temperature of 40 degC after 24 hrs relative to baseline. It is filed as functional. An outline of the steps:
as §2

For test [33], the system named is Staphylococcus. Kind of test: Antimicrobial activity against Staphylococcus isolates biofilms assessed as decrease in bacterial load at 1 to 25 mg/litre at ambient temperature of 30 to 45 degC after 24 hrs relative to baseline. It is filed as functional, organism-based. The following applies: in the assay text read “35 to 45 degC” for “30 to 45 degC”. An outline of the steps: as §1

For test [34], the system named is Staphylococcus. Nature of the test: Antimicrobial activity against Staphylococcus isolates biofilms assessed as change in optical density ratio of biofilms at 25 mg/litre at ambient temperature of 45 degC after 24 hrs relative to baseline. It is filed as functional. An outline of the steps:
as §2

Take `Cn1nnnc1SCC1=C(C(=O)O)N2C(=O)[C@@H](NC(=O)[C@H](O)c3ccccc3)[C@H]2SC1` [CEFAMANDOLE]: the “fold change (FC)” value in [1] and in [21] was 2 in each case. In addition, the Ratio in test [2] is 1.27; in test [3], 0.65; in [8], 1.29; in test [9] it was 1.07; in test [11], 1.06; in [14], 1.12. The Ratio in test [15] turned out to be 0.63; in [16], 0.62; in test [20], 0.86. The MIC was determined as 0.5 µg/mL (≈ 1.08 µM) in test [4]; 1 µg/mL (≈ 2.16 µM) in test [5]; 0.5 µg/mL (≈ 1.08 µM) in test [6]; 2 µg/mL (≈ 4.32 µM) in [7]; 0.25 µg/mL (≈ 0.541 µM) in test [10]; 0.25 µg/mL (≈ 0.541 µM) in test [12]. Further, the results for the MIC in test [13], in [17] and in test [18] were 0.25 µg/mL (≈ 0.541 µM), 0.25 µg/mL (≈ 0.541 µM) and 1 µg/mL (≈ 2.16 µM), respectively. Also, the result in test [19] was inactive.
With `CCCCCCCCCC(=O)N[C@@H](Cc1c[nH]c2ccccc12)C(=O)N[C@H](CC(N)=O)C(=O)N[C@@H](CC(=O)O)C(=O)N[C@@H]1C(=O)NCC(=O)N[C@@H](CCCN)C(=O)N[C@@H](CC(=O)O)C(=O)N[C@H](C)C(=O)N[C@@H](CC(=O)O)C(=O)NCC(=O)N[C@H](CO)C(=O)N[C@@H]([C@H](C)CC(=O)O)C(=O)N[C@@H](CC(=O)c2ccccc2N)C(=O)O[C@@H]1C`, the minimal inhibitory concentration (MIC) in [4] turned out to be 0.125 µg/mL (≈ 0.0771 µM); in test [5], 0.125 µg/mL (≈ 0.0771 µM); in test [6], 0.25 µg/mL (≈ 0.154 µM); in [7], 1 µg/mL (≈ 0.617 µM); in test [10], 0.25 µg/mL (≈ 0.154 µM); in test [12], 0.5 µg/mL (≈ 0.309 µM). The minimum inhibitory concentration (MIC) was 0.125 µg/mL (≈ 0.0771 µM) in [13], 0.25 µg/mL (≈ 0.154 µM) in [17] and 0.125 µg/mL (≈ 0.0771 µM) in test [18]. The “fold change (FC)” value came out at 1.2 in test [22], 3.6 in [23], 3.3 in [24] and 2 in test [19].
In the case of `CN(C)c1cc(NC(=O)CNC(C)(C)C)c(O)c2c1C[C@H]1C[C@H]3[C@H](N(C)C)C(O)=C(C(N)=O)C(=O)[C@@]3(O)C(O)=C1C2=O` [TIGECYCLINE], the Ratio is listed as 0.99 in test [25]; 1.1 in test [26]; 0.93 in test [27]; 1.31 in [28]; 1.12 in [29]; 0.98 in [30]. The Ratio is reported as 0.86 in [31], 0.83 in [32] and 1.32 in [34]. The MIC in test [4] came to 0.06 µg/mL (≈ 0.102 µM); in test [5], 0.125 µg/mL (≈ 0.213 µM); in [6], 0.5 µg/mL (≈ 0.854 µM); in test [7] it was 2 µg/mL (≈ 3.41 µM); in [10], 0.03 µg/mL (≈ 0.0512 µM); in test [12], 1 µg/mL (≈ 1.71 µM). Moreover, the figures for the MIC in [13], in test [17] and in test [18] were 0.06 µg/mL (≈ 0.102 µM), 0.125 µg/mL (≈ 0.213 µM) and 0.06 µg/mL (≈ 0.102 µM), respectively. The result in test [33] and in test [19] was inactive.

For the origin of these results see ChEMBL document CHEMBL1671740, “Increased temperature enhances the antimicrobial effects of daptomycin, vancomycin, tigecycline, fosfomycin, and cefamandole on staphylococcal biofilms” (2010).
